The target in data set [1] is T1, Tubulin (Homo sapiens) (UniProt P68371+Q9H4B7+P0DPH7+P68366+Q13509+Q71U36+P04350+Q3ZCM7+P07437+P68363+Q9BQE3+Q6PEY2+Q13885+Q9BVA1+Q9BUF5). Kind of data set: Inhibition of tubulin polymerization in human HeLa cells assessed as shrink in cell border at 100 to 200 nM incubated for overnight by DAPI staining based immunofluorescence assay. The note with it: dose 100-200 nM. In a few lines: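 HeLa cells were treated overnight with a range of concentrations or DMSO. Cells were fixed in methanol, permeabilized with 0.1% Triton X-100 and blocked in 3% BSA for 1 h. They were stained with α-tubulin monoclonal antibody overnight at 4 °C, then Alexa 488 secondary antibody, with DAPI counterstain for 10 min. Images were taken by confocal microscopy.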

Data set [2] deals with HeLa. In words: Induction of apoptosis in human HeLa cells assessed as upregulation of p53 protein expression by Western blot analysis. The data set is classed as functional, cell-based. The note with it: dose 2-8 µM. An outline of the steps: (§1)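 HeLa cells were treated with graded concentrations or DMSO, washed in PBS and lysed. Protein was measured by BCA, separated by SDS-PAGE and transferred to PVDF. Membranes were blocked in 5% BSA/TBST, incubated with primary antibodies overnight at 4 °C, then with HRP secondary antibodies. Bands were detected by chemiluminescence.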

For data set [3], the system named is Jurkat. Kind of data set: Induction of DNA damage in human Jurkat cells assessed as increase in DNA lesion incubated for 48 hrs by comet assay. Conditions: dose 100-400 nM. The data set is classed as functional, cell-based. An outline of the steps: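 Jurkat cells were exposed to graded concentrations, MMC 200 nM positive control or DMSO for 48 h at 37 °C, with work done in darkness. Cells were embedded in LM agarose on comet slides and lysed for 2 h at 4 °C. Slides were unwound in 1 mM EDTA/200 mM NaOH for 30 min, electrophoresed at 25 V for 15 min, stained with ethidium bromide and imaged by fluorescence microscopy. Tail moment was scored.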

Data set [4] has as its system HeLa. In words: Induction of apoptosis in human HeLa cells assessed as late apoptotic cells at 1 uM incubated for 48 hrs by annexin-V-FITC and PI staining based flow cytometry analysis (reference value: 0.23 %). It counts as functional.
In data set [5] the test system is HeLa. In words: Induction of cell cycle arrest in human HeLa cells assessed as upregulation of BubR1 protein expression at 0.8 to 3.2 uM by Western blot analysis. It counts as functional, cell-based. Conditions: dose 0.8-3.2 µM. An outline of the steps: as §1
Data set [6] deals with HeLa. In words: Induction of apoptosis in human HeLa cells assessed as viable cells at 4 uM incubated for 48 hrs by annexin-V-FITC and PI staining based flow cytometry analysis (reference value: 97.34 %). It counts as functional. Conditions: read-out: Activity.
For data set [7], the system named is HeLa. Kind of data set: Induction of apoptosis in human HeLa cells assessed as necrotic cells at 1 uM incubated for 48 hrs by annexin-V-FITC and PI staining based flow cytometry analysis (reference value: 0.18 %). It counts as functional.
A short description of data set [8]: Toxicity in Balb/c mouse xenografted with human A2780 cells assessed as adverse effect at 25 to 50 mg/kg administered every two days. It counts as organism-based. The note with it: in vivo, dose 25-50 mg/kg.
Data set [9] relates to HeLa. In words: Induction of apoptosis in human HeLa cells assessed as late apoptotic cells at 4 uM incubated for 48 hrs by annexin-V-FITC and PI staining based flow cytometry analysis (reference value: 0.23 %). It counts as functional.
A short description of data set [10]: Inhibition of pig brain tubulin polymerization by spectrophotometry. On the set-up: species or system Sus scrofa.
The subject of data set [11] is A2780. In words: Antitumor activity against human A2780 cells xenografted in Balb/c mouse assessed as reduction in tumor weight at 25 to 50 mg/kg administered every two days. The data set is classed as functional, organism-based. Conditions: dose 25-50 mg/kg. In a few lines:
(§2)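 Nude mice carried A2780 cells implanted in PBS in the right flank. When tumors reached 100 mm³, mice were randomized into four groups (n = 10): vehicle, 25 or 50 mg/kg test compound, and PTX 10 mg/kg. Dosing was every two days; vehicle was 10% castor oil and 10% DMSO in PBS. Volume (π/6 × length × width²) and body weight were measured by caliper and scale at each dose. Tumors were excised and weighed at the end.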

The subject of data set [12] is HeLa. Kind of data set: Induction of apoptosis in human HeLa cells assessed as necrotic cells at 4 uM incubated for 48 hrs by annexin-V-FITC and PI staining based flow cytometry analysis (reference value: 0.18 %). The data set is classed as functional.
Data set [13] concerns A2780. In words: Antitumor activity against human A2780 cells xenografted in Balb/c mouse assessed as tumor growth inhibition administered every two days by caliper analysis. It counts as functional. Conditions: dose 25-50 mg/kg. In a few lines: as §2
Data set [14] deals with HeLa. Kind of data set: Induction of apoptosis in human HeLa cells assessed as viable cells at 8 uM incubated for 48 hrs by annexin-V-FITC and PI staining based flow cytometry analysis (reference value: 97.34 %). The data set is classed as functional. The note with it: read-out: Activity.
A short description of data set [15]: Toxicity in Balb/c mouse xenografted with human A2780 cells assessed as effect on body weight at 25 to 50 mg/kg administered every two days. The data set is classed as organism-based. The note with it: in vivo, dose 25-50 mg/kg. An outline of the steps: as §2
The test system of data set [16] is HeLa. In words: Induction of apoptosis in human HeLa cells assessed as early apoptotic cells at 1 uM incubated for 48 hrs by annexin-V-FITC and PI staining based flow cytometry analysis (reference value: 2.25 %). It counts as functional.
Data set [17] has as its target T1, Tubulin (Homo sapiens). Kind of data set: Inhibition of tubulin polymerization in human HeLa cells assessed as disorganisation of microtubule at 100 to 200 nM incubated for overnight by DAPI staining based immunofluorescence assay. It counts as cell-based. The note with it: dose 100-200 nM. In a few lines:
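HeLa cells were exposed overnight to a range of compound concentrations, with DMSO as the negative control. Cells were fixed in methanol, permeabilised with 0.1% Triton X-100 and blocked in 3% BSA for 1 h. They were probed with anti-α-tubulin monoclonal antibody overnight at 4 °C, then an Alexa 488 secondary antibody. Nuclei were stained with DAPI for 10 min at room temperature, and cells were imaged by confocal fluorescence microscopy.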

Data set [18] has as its system HeLa. In words: Induction of apoptosis in human HeLa cells assessed as viable cells at 2 uM incubated for 48 hrs by annexin-V-FITC and PI staining based flow cytometry analysis (reference value: 97.34 %). It counts as functional. The note with it: read-out: Activity.
The subject of data set [19] is HeLa. In words: Induction of apoptosis in human HeLa cells assessed as necrotic cells at 8 uM incubated for 48 hrs by annexin-V-FITC and PI staining based flow cytometry analysis (reference value: 0.18 %). It counts as functional.
Data set [20] concerns HeLa. Kind of data set: Induction of apoptosis in human HeLa cells assessed as late apoptotic cells at 2 uM incubated for 48 hrs by annexin-V-FITC and PI staining based flow cytometry analysis (reference value: 0.23 %). It counts as functional.
The test system of data set [21] is Jurkat. Kind of data set: Induction of DNA damage in human Jurkat cells assessed as upregulation of GADD45alpha protein expression incubated for 48 hrs by Western blot analysis. Conditions: dose 2-8 µM. It counts as functional, cell-based.
The subject of data set [22] is HeLa. Kind of data set: Induction of cell cycle arrest in human HeLa cells assessed as upregulation of cyclinB1 protein expression at 0.8 to 3.2 uM by Western blot analysis. It counts as functional, cell-based. Conditions: dose 0.8-3.2 µM. In a few lines:
as §1

The test system of a further data set is HCT-116. In words: Antiproliferative activity against human HCT-116 cells assessed as reduction in cell viability incubated for 48 hrs by MTT assay. It counts as functional, cell-based. Conditions: HCT-116, 48 h. In a few lines: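 Cells were grown in DMEM with 10% FBS and penicillin/streptomycin at 37 °C and 5% CO2. They were seeded for 24 h, then treated with graded concentrations for 48 h. MTT (5 mg/mL) was added for a further 4 h at 37 °C. Formazan was dissolved in DMSO and absorbance read at 570 nm. IC50 was taken from the concentration-response curve.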

The test system of data set [23] is HeLa. In words: Induction of apoptosis in human HeLa cells assessed as early apoptotic cells at 8 uM incubated for 48 hrs by annexin-V-FITC and PI staining based flow cytometry analysis (reference value: 2.25 %). It counts as functional.

The structures appear in SMILES notation. pIC50: −log10 of the molar value. The source made the active and inactive calls. The calls are words filed in the database; no cut-off is given here.

Turning to `COc1ccc(C2N=C2c2cc(OC)c(OC)c(OC)c2)cc1F` (centres undefined), the inhibition result on Tubulin (Homo sapiens) [1] and at Tubulin (Homo sapiens) [17] was “Active” each time. In addition, the Activity entry is “Dose-dependent effect” with HeLa [2]; “Dose-dependent effect” with Jurkat [3]; 1.38% in the data set with HeLa [4]; 0.28% with HeLa [7]; “Non-Toxic” in data set [8]; 7.52% in the data set with HeLa [9]. The Activity in the data set with HeLa [12] was 0.56%; in [15], “Non-Toxic”; with HeLa [16] it was 2.86%; with HeLa [19], 2.14%; in the data set on HeLa [20], 5.72%; in the data set with Jurkat [21] it was “Dose-dependent effect”. Also, in the data set with HeLa [23], the Activity was found to be 50.47%. Further, the result in the data set on HeLa [5], in the data set with A2780 [11] and with HeLa [22] was Active. Moreover, in the data set with HeLa [6], the viability at 4 µM stood at 63.5%. Besides, the pIC50 is 5.48 in data set [10] and 6.20 in the data set with HCT-116. Besides, the TGI entry with A2780 [13] was “Dose-dependent effect”. Further, the viability at 8 µM with HeLa [14] came out at 39.6%. Besides, in the data set on HeLa [18], the viability at 2 µM came to 74.7%.
